Active and inactive are the calls of the source. The rule behind the calls is not given here.
How the values were obtained:
Replicase polyprotein 1a = Replicase polyprotein 1a (Severe acute respiratory syndrome-related coronavirus, UniProt P0C6U8); experiment: Inhibition of SARS coronavirus 3CL protease
Procedure, shortened: (§1)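 SARS 3CLpro (75 nM) or 229E 3CLpro (75 nM), recombinant, expressed as GST fusion in E. coli BL21(DE3)pLysS and released with factor Xa. Enzyme preincubated with compound 20 min at 25 °C. Reaction in Tris-HCl pH 7.5, NaCl, EDTA, DTT and BSA, 30 min at 25 °C, stopped with TFA. Conversion measured by reverse-phase HPLC peak areas. Ki by Cheng–Prusoff.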

Human coronavirus 229E = experiment: Inhibition of human coronavirus 229E 3CL protease; assay type: functional; procedure, shortened: as §1
MRC5 [1] = experiment: Cytotoxicity against MRC5 cells infected with human coronavirus 229E; assay type: functional, cell-based
Vero = experiment: Cytotoxicity against VeroE6 cells infected with SARS coronavirus; assay type: functional, cell-based; details: Chlorocebus sabaeus
SARS-CoV [2] = experiment: Antiviral activity against SARS coronavirus in VeroE6 cells assessed as reduction in viral load at 0.625 uM; assay type: functional, Severe acute respiratory syndrome-related coronavirus
SARS-CoV [3] = experiment: Antiviral activity against SARS coronavirus in VeroE6 cells assessed as reduction in viral load at 1.25 uM; assay type: functional, Severe acute respiratory syndrome-related coronavirus
SARS-CoV [4] = experiment: Antiviral activity against SARS coronavirus in VeroE6 cells assessed as reduction in viral load; assay type: functional, Severe acute respiratory syndrome-related coronavirus
MRC5 [5] = experiment: Antiviral activity against human coronavirus 229E in MRC5 cells assessed as reduction in viral load at 2.5 uM; assay type: functional
Procedure, shortened: (§2)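 HCoV 229E (ATCC VR-740) stocks were grown in MRC-5 cells. MRC-5 cells were preabsorbed with 40 pfu/well virus for 1 h, then unabsorbed virus was removed and serially diluted compound added. Supernatants were harvested and TCID50 titred on fresh MRC-5 cells. Titre is given as log TCID50/mL.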

MRC5 [6] = experiment: Antiviral activity against human coronavirus 229E in MRC5 cells assessed as reduction in viral load at 5 uM; assay type: functional; procedure, shortened: as §2
MRC5 [7] = experiment: Protection of MRC5 cells infected with human coronavirus 229E at 1 uM; assay type: functional, cell-based
Procedure, shortened: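 MRC-5 cells at 90% confluence were infected for 1 h with 10-fold serial dilutions of HCoV 229E stock. Unabsorbed virus was removed and cells overlaid with 0.3% agarose. Compound was present in the medium for 4 days. Cells were then fixed with 10% formalin and stained with 0.5% crystal violet to see plaques.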

Plasma [8] = experiment: Stability in rat plasma; assay type: ADME, cell-free
Procedure, shortened: (§3)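 Human, mouse or rat plasma was prewarmed 5 min at 37 °C. Compound was added from a 100 µM stock in 1% DMSO to give 90% plasma. Samples were shaken at 37 °C for 0, 30 or 120 min, then quenched in acetonitrile with internal standard and centrifuged. Supernatant was diluted and analysed by LC/MS. Result is % of initial remaining.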

[9] = Stability in rat plasma after 30 mins; assay type: ADME, cell-free; details: read-out: Stability; procedure, shortened: as §3
[10] = Stability in rat plasma after 120 mins; assay type: ADME, cell-free; details: read-out: Stability; procedure, shortened: as §3
Mus musculus = species on record: Mus musculus; experiment: Stability in mouse plasma; assay type: ADME; procedure, shortened: as §3
[11] = Stability in mouse plasma after 30 mins; assay type: ADME; details: read-out: Stability; procedure, shortened: as §3
[12] = Stability in mouse plasma after 120 mins; assay type: ADME; details: read-out: Stability; procedure, shortened: as §3
Plasma [13] = experiment: Stability in human plasma; assay type: ADME, cell-free; procedure, shortened: as §3
[14] = Stability in human plasma after 30 mins; assay type: ADME, cell-free; details: read-out: Stability; procedure, shortened: as §3
[15] = Stability in human plasma after 120 mins; assay type: ADME, cell-free; details: read-out: Stability; procedure, shortened: as §3
SARS-CoV [16] = experiment: Antiviral activity against SARS coronavirus in VeroE6 cells assessed as reduction in viral load at 2.5 uM; assay type: functional, Severe acute respiratory syndrome-related coronavirus
SARS-CoV [17] = experiment: Antiviral activity against SARS coronavirus in VeroE6 cells assessed as reduction in viral load at 5 uM; assay type: functional, Severe acute respiratory syndrome-related coronavirus
SARS-CoV [18] = experiment: Antiviral activity against SARS coronavirus in VeroE6 cells assessed as reduction in viral load at 10 uM; assay type: functional, Severe acute respiratory syndrome-related coronavirus
MRC5 [19] = experiment: Antiviral activity against human coronavirus 229E in MRC5 cells assessed as reduction in viral load; assay type: functional; procedure, shortened: as §2
MRC5 [20] = experiment: Antiviral activity against human coronavirus 229E in MRC5 cells assessed as reduction in viral load at 0.625 uM; assay type: functional; procedure, shortened: as §2
MRC5 [21] = experiment: Antiviral activity against human coronavirus 229E in MRC5 cells assessed as reduction in viral load at 1.25 uM; assay type: functional; procedure, shortened: as §2

## CCOC(=O)/C=C/[C@H](C[C@@H]1CCNC1=O)NC(=O)[C@H](Cc1ccc(F)cc1)NC(=O)[C@@H](NC(=O)c1cc(C)on1)C(C)C
Replicase polyprotein 1a
  Ki: > 10 µM
Human coronavirus 229E
  Ki: > 10 µM
MRC5 [1]
  IC50: > 20 µM

## CCOC(=O)/C=C/[C@H](C[C@@H]1CCNC1=O)NC(=O)[C@H](CC(C)C)NC(=O)[C@@H](NC(=O)OCc1ccccc1)C(C)OC(C)(C)C (some centres undefined)
Replicase polyprotein 1a
  Ki: 0.058 µM
MRC5 [1]
  IC50: 0.88 µM

## CCOC(=O)/C=C/[C@H](C[C@@H]1CCNC1=O)NC(=O)[C@H](CC(C)C)NC(=O)[C@@H](NC(=O)OCc1ccccc1)C(C)C
Replicase polyprotein 1a
  Ki: 0.66 µM
MRC5 [1]
  IC50: 9.1 µM

## CC(OC(C)(C)C)[C@H](NC(=O)OCc1ccccc1)C(=O)N[C@@H](CC1CCCCC1)C(=O)N[C@H](C=O)C[C@@H]1CCNC1=O (some centres undefined)
Replicase polyprotein 1a
  Ki: 0.053 µM
Human coronavirus 229E
  Ki: 0.068 µM
MRC5 [1]
  IC50: 0.14 µM
Vero
  IC50: 0.6 µM
SARS-CoV [2]
  log10 TCID50: 6.4
SARS-CoV [3]
  log10 TCID50: 6
SARS-CoV [4]
  log10 TCID50: 6.7
MRC5 [5]
  log10 TCID50: 1.3
MRC5 [6]
  log10 TCID50: 1.3
MRC5 [7]
  Activity: Active
Plasma [8]
  Stability: 100%
[9]
  remaining at 0.5 h: 70%
[10]
  remaining at 2 h: 73%
Mus musculus
  Stability: 100%
[11]
  remaining at 0.5 h: 84%
[12]
  remaining at 2 h: 71%
Plasma [13]
  Stability: 100%
[14]
  remaining at 0.5 h: 81%
[15]
  remaining at 2 h: 83%
SARS-CoV [16]
  log10 TCID50: 5
SARS-CoV [17]
  log10 TCID50: 2
SARS-CoV [18]
  log10 TCID50: 2
MRC5 [19]
  log10 TCID50: 6.51
MRC5 [20]
  log10 TCID50: 3
MRC5 [21]
  log10 TCID50: 1.3

## CCOC(=O)/C=C/[C@H](C[C@@H]1CCNC1=O)NC(=O)[C@H](Cc1ccccc1)NC(=O)[C@@H](NC(=O)OCc1ccccc1)C(C)C
Replicase polyprotein 1a
  Ki: 2.26 µM
MRC5 [1]
  IC50: 13.2 µM
